Source: article PMC8412899 (ACS Omega, 2021)

What was measured:
[1] = In vivo PK characteristics; design: species or system mice; conditions: mouse, iv, 12.5 mg/kg
[2] = test system: human multiple myeloma cell line xenograft (AMO-1); test: AMO-1 efficacy model; type: in vivo, mice; conditions: QD5, i.v. bolus; for %TGI (day): D14
Outline: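 Female CB-17 SCID mice (6–7 weeks) received 5 × 10⁶ AMO-1 cells s.c. in the right flank, in 50:50 growth medium:Matrigel. At ~200 mm³ they were randomized, n = 8. Freshly prepared test compound in 20% HPbCD/25 mM HCl was given i.v. daily ×5. Calipers were read 2–3×/week; volume = length × width²/2. TGI was taken at the control group's last day and at maximum; TGD used a 500 mm³ median.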

cleaved PARP = test: In vivo PD: increase of cleaved PARP in AMO1 xenografted mice; conditions: AMO1 xenografted mice, 16 h after i.v. bolus treatment at 12.5 mg/kg
Outline: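 Female CB-17 SCID mice (6–7 weeks) were implanted s.c. with 5 × 10⁶ AMO-1 cells in 50:50 medium:Matrigel. At ~200 mm³ tumor volume they were randomized, n = 3 per group. Test compound in 20% HPbCD/25 mM HCl was given as a single 12.5 mg/kg i.v. bolus. Cleaved PARP increase was measured in tumors 16 h later.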

[3] = Atropoisomer stability in solution; type: physicochemical
MCL-1 = MCL-1 (Homo sapiens, UniProt Q07820); test: QA; type: binding; conditions: QA MCL-1 Ki
NCI-H929 cells = test: MTT cell viability assay of NCI H929 cell line; type: cell-based; conditions: than 16a

Sequence of MCL-1 (Q07820 whole entry): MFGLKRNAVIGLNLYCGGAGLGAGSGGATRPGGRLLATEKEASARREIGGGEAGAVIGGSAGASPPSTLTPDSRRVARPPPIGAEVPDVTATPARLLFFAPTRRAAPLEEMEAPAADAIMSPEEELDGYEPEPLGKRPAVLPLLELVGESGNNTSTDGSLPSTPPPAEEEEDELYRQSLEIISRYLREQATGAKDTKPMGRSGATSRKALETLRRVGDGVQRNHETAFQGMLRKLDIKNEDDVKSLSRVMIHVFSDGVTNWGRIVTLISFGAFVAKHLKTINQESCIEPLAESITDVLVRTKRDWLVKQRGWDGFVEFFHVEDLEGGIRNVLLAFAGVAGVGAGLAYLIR

Row | SMILES | AUC [1] [ng·h/mL] | clearance [1] [mL/min/kg] | time to reach 500 mm^3 (median of the group) ([2]; 6.25 mpk) | %TGI (day) ([2]; 6.25 mpk) | %TGI max (day) ([2]; 6.25 mpk, d7) | time to reach 500 mm^3 (median of the group) ([2]; 12.5 mpk) | %TGI (day) ([2]; 12.5 mpk) | %TGI max (day) ([2]; 12.5 mpk, d2) | PARP activation (fold) (cleaved PARP) | atropoisomer stability [3] | Ki (MCL-1) [nM] | cellular activity, fold less (NCI-H929 cells) [fold]
1 | COc1ccccc1-c1nccc(COc2ccccc2C[C@@H](Oc2ncnc3sc(-c4ccc(F)cc4)c(-c4ccc(OCCN5CCN(C)CC5)c(Cl)c4C)c23)C(=O)O)n1 [Compound 16a, (2R)-2-{[(5Sa)-5-{3-Chloro-2-methyl-4-[2-(4-methylpiperazin-1-yl)ethoxy]phenyl}-6-(4-fluorophenyl)thieno[2,3-d]pyrimidin-4-yl]oxy}-3-(2-{[2-(2-methoxyphenyl)pyrimidin-4-yl]methoxy}phenyl)propanoic Acid] | 34000 | 6 | – | – | – | – | – | – | – | – | – | –
2 | COc1ccccc1-c1nccc(COc2ccccc2C[C@@H](Oc2ncnc3oc(-c4ccc(F)cc4)c(-c4ccc(OCCN5CCN(C)CC5)c(Cl)c4C)c23)C(=O)O)n1 [Compound 24, (2R)-2-{[5-{3-Chloro-2-methyl-4-[2-(4-methylpiperazin-1-yl)ethoxy]phenyl}-6-(4-fluorophenyl)furo[2,3-d]pyrimidin-4-yl]oxy}-3-(2-{[2-(2-methoxyphenyl)pyrimidin-4-yl]methoxy}phenyl)propanoic Acid] | 56000 | 2.5 | 28 | 103.5 (D14) % | 122.7 (d7) % | 37 | 107.7 (D14) % | 184.8 (d2) % | 129 | equilibrate rapidly in solution to give a 1:1 mixture | 0.036 | 10
